Assays:
[1] = target: T1, Transient receptor potential cation channel subfamily V member 1 (Homo sapiens, UniProt Q8NER1); test: Agonist activity at human recombinant TRPV1 expressed in HEK293 cells assessed as increase in intracellular calcium level relative to ionomycin; format: functional, cell-based
Method in brief: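 Stably transfected HEK-293 cells loaded 1 h at 25 °C with 4 µM Fluo-4 AM, washed, resuspended in Tyrode's buffer pH 7.4. Fluorescence (ex 488/em 516 nm) read at 25 °C with stirring, before and after compound at various concentrations. Efficacy relative to 4 µM ionomycin. EC50 is the concentration giving half-maximal [Ca2+]i rise, by sigmoidal fit. At least triplicate.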

[2] = target: Cannabinoid receptor 1 (Homo sapiens, UniProt P21554); test: Displacement of [3H]CP-55940 from human recombinant CB1 receptor expressed in HEK293 cell membrane; format: cell membranes
[3] = target: Cannabinoid receptor 2 (Homo sapiens, UniProt P34972); test: Displacement of [3H]CP-55940 from human recombinant CB2 receptor expressed in HEK293 cell membrane; format: cell membranes
[4] = target: T1, Transient receptor potential cation channel subfamily V member 1; test: Agonist activity at human recombinant TRPV1 expressed in HEK293 cells assessed as increase in intracellular calcium level; format: functional, cell-based
Method in brief: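 Stably transfected HEK-293 cells loaded 1 h at 25 °C with 4 µM Fluo-4 AM, washed, resuspended in Tyrode's buffer pH 7.4. Efficacy relative to 4 µM ionomycin. EC50 is the concentration giving half-maximal [Ca2+]i rise, by sigmoidal fit. At least triplicate.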

[5] = target: Cannabinoid receptor 1 (Mus musculus, UniProt P47746); test: Agonist activity at CB1 receptor expressed in mouse brain membrane by [35S]GTPgammaS binding assay; format: functional, cell membranes
Method in brief: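 Mouse brain membranes (10 µg/mL) preincubated 30 min at 30 °C with adenosine deaminase 0.5 U/mL, in Tris buffer with MgCl2, EDTA, NaCl, DTT, 0.1% BSA, 0.1 nM [35S]GTPγS, 30 µM GDP; compounds 60 min at 30 °C. Nonspecific with 30 µM GTPγS. Filtration, scintillation counting. 0.1% DMSO vehicle. Basal subtracted; EC50 and Emax by sigmoid nonlinear regression.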

Sequence of Cannabinoid receptor 1 (Homo sapiens, UniProt P21554) (P21554 whole entry): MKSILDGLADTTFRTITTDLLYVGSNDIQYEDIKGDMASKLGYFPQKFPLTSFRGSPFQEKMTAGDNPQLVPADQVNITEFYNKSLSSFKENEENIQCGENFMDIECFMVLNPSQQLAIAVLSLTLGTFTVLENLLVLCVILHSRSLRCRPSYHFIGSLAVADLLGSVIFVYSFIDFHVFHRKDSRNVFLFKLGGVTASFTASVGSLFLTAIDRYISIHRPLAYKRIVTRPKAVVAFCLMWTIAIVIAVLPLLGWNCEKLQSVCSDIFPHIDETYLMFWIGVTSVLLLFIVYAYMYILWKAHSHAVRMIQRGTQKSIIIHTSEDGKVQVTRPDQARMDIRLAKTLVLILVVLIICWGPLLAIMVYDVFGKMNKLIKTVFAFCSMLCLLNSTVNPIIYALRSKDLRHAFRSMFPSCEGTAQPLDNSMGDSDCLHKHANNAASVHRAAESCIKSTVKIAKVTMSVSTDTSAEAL
T1 sequence (Q8NER1 whole entry): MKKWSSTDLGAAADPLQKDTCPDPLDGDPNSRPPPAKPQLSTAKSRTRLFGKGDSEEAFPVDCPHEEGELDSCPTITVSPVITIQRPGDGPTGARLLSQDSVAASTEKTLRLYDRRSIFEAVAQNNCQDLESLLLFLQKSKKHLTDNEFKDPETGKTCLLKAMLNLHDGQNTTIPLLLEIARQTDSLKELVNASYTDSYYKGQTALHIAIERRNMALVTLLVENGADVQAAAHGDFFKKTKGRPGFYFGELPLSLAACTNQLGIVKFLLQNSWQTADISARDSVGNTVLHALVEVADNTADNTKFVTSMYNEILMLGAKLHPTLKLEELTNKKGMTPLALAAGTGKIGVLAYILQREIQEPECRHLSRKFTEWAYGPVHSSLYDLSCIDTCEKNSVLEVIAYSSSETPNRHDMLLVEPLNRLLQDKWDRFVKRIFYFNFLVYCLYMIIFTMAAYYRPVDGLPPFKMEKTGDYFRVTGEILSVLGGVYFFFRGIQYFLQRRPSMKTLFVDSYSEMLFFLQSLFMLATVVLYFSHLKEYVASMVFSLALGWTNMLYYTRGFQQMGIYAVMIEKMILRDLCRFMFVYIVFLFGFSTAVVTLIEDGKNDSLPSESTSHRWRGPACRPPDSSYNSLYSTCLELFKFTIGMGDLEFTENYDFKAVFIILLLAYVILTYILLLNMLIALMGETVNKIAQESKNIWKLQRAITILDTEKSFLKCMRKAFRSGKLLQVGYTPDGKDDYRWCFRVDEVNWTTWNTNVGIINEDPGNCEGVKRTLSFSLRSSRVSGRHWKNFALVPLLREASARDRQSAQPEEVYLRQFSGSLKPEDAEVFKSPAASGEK
Sequence of Cannabinoid receptor 2 (P34972 whole entry): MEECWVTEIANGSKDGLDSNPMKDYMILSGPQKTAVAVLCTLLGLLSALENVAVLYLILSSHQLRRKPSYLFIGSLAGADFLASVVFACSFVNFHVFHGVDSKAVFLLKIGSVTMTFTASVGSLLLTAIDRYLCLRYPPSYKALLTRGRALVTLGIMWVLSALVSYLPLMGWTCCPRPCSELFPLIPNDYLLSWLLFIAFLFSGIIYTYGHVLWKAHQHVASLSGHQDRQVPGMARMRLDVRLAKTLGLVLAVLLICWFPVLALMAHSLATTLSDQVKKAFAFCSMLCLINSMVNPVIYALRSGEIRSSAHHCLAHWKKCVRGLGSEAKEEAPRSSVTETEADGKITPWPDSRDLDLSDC
Sequence of Cannabinoid receptor 1 (Mus musculus, UniProt P47746) (P47746 whole entry): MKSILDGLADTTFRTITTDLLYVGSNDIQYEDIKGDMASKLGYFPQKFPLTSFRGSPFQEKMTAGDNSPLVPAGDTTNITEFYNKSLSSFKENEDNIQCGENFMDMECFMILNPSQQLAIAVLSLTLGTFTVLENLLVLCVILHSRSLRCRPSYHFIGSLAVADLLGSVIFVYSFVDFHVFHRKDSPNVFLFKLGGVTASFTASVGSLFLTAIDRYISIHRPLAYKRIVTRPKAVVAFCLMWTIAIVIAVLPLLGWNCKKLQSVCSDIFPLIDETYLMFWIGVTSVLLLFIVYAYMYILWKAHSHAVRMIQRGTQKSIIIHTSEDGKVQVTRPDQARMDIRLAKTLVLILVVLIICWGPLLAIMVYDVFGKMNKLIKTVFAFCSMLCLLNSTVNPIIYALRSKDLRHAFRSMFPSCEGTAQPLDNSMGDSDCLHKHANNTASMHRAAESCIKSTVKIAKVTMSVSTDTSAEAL

Row | SMILES | Emax [1] [%] | Ki [2] [nM] | Ki [3] [nM] | EC50 [4] [nM] | EC50 [5] [nM]
1 | CCCCC/C=C\C/C=C\C/C=C\C/C=C\CCCC(=O)N[C@@H]1C[C@H]1O [listing 1 of 2 here] | 80.3 |  |  |  | 
2 | CCCCCCCCCCCCCCCC(=O)NCCO [PALMIDROL] |  | > 5000 | > 5000 | > 10000 | 
3 | CCCCC/C=C\C/C=C\C/C=C\C/C=C\CCCC(=O)N[C@H]1C[C@H]1O | 65.8 |  | 190 | 2400 | 
4 | CCCCC/C=C\C/C=C\C/C=C\C/C=C\CCCC(=O)N[C@@H]1C[C@H]1O (racemic) |  |  | 240 | 50 | 
5 | CCCCC/C=C\C/C=C\C/C=C\C/C=C\CCCC(=O)N[C@@H]1C[C@@H]1O (racemic) |  |  | 150 | 1900 | 
6 | COc1cc(CNC(=O)CCCC/C=C/C(C)C)ccc1O [CAPSAICIN] |  |  | > 10000 |  | 
7 | CCCCCCCCCCCCCCCC(=O)N[C@@H]1C[C@@H]1O (racemic) |  | > 10000 | > 10000 | 26400 | 
8 | CCCCCCCC/C=C\CCCCCCCC(=O)N[C@@H]1C[C@@H]1O [listing 1 of 2 here] | 62.5 |  |  |  | 
9 | CCCCCCCC/C=C\CCCCCCCC(=O)N[C@@H]1C[C@@H]1O [listing 2 of 2 here] |  |  | 2040 | 150 | 
10 | CCCCCCCCCCCCCCCC(=O)N[C@@H]1C[C@H]1O (racemic) |  | > 10000 | > 10000 | 40 | 
11 | CCCCC/C=C\C/C=C\C/C=C\C/C=C\CCCC(=O)N[C@H]1C[C@@H]1O | 75.7 |  | 290 | 47 | 2550
12 | CCCCCCCC/C=C\CCCCCCCC(=O)NCCO [OLEOYLETHANOLAMIDE] |  |  | > 10000 | 3650 | 
13 | CCCCC/C=C\C/C=C\C/C=C\C/C=C\CCCC(=O)N[C@@H]1C[C@@H]1O [listing 1 of 2 here] |  |  | 200 | 610 | 
14 | CCCCCCCC/C=C\CCCCCCCC(=O)N[C@@H]1C[C@H]1O [listing 1 of 2 here] |  |  | 4410 | 13 | 
15 | CCCCCCC(C)(C)c1ccc([C@@H]2C[C@H](O)CC[C@H]2CCCO)c(O)c1 [CP-55940] | 83 |  |  | 10 | 
16 | CCCCC/C=C\C/C=C\C/C=C\C/C=C\CCCC(=O)N[C@@H]1C[C@H]1O [listing 2 of 2 here] |  |  | 190 | 23 | 780
17 | CCCCC/C=C\C/C=C\C/C=C\C/C=C\CCCC(=O)N[C@@H]1C[C@@H]1O [listing 2 of 2 here] | 76.5 |  |  |  | 
18 | CCCCCCCC/C=C\CCCCCCCC(=O)N[C@@H]1C[C@H]1O (racemic) |  |  | 380 | 60 | 
19 | CCCCCCCC/C=C\CCCCCCCC(=O)N[C@@H]1C[C@H]1O [listing 2 of 2 here] | 72.5 |  |  |  | 
20 | CCCCCCCC/C=C\CCCCCCCC(=O)N[C@@H]1C[C@@H]1O (racemic) |  |  | 340 | 3700 | 
21 | CCCCC/C=C\C/C=C\C/C=C\C/C=C\CCCC(=O)NCCO [ANANDAMIDE] |  |  |  | 200 | 

Source: ChEMBL document CHEMBL1138475, “Conformationally constrained fatty acid ethanolamides as cannabinoid and vanilloid receptor probes” (J Med Chem, 2009)
